Measurements from ChEMBL document CHEMBL4765342, “Substituted benzothiophene and benzofuran derivatives as a novel class of bone morphogenetic Protein-2 upregulators: Synthesis, anti-osteoporosis efficacies in ovariectomized rats and a zebrafish model, and ADME properties” (Eur J Med Chem, 2020).
The source made the active and inactive calls. The rule behind the calls is not given here.

Columns and labels:
[1] = Toxicity in Kunming mouse assessed as organism death administered orally for 3 days and observed for 17 days starting from drug administration; details: in vivo, po, 408 h, time 17 day
[2] = Solubility in PBS buffer at pH 7.4 assessed as precipitation of compound at 10000 nM; format: physicochemical; details: pH 7.4, 10 µM
[3] = Solubility in PBS buffer at pH 7.4 assessed as precipitation of compound at 5000 nM; format: physicochemical; details: pH 7.4, 5 µM
[4] = Solubility in PBS buffer at pH 7.4 assessed as precipitation of compound at 2500 nM; format: physicochemical; details: pH 7.4, 2.5 µM
[5] = Solubility in PBS buffer at pH 7.4 assessed as precipitation of compound at 1250 nM; format: physicochemical; details: pH 7.4, 1.25 µM
[6] = Solubility in PBS buffer at pH 7.4 assessed as precipitation of compound at 625 nM; format: physicochemical; details: pH 7.4, 0.625 µM
[7] = Solubility in PBS buffer at pH 7.4 assessed as precipitation of compound at 312.5 nM; format: physicochemical; details: pH 7.4, 0.3125 µM
[8] = Solubility in PBS buffer at pH 7.4 assessed as precipitation of compound at 156.25 nM; format: physicochemical; details: pH 7.4, 0.15625 µM
Rattus norvegicus [9] = assay: Antiosteoporotic activity in Sprague-Dawley rat model of OVX-induced bone loss assessed as increase in trabecular bone volume at 30 mg/kg, ig administered for 3 months with 1 day break after 6 consecutive days administration; format: functional, organism-based
Outline: (§1)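 Female SD rats given bilateral ovariectomy (sham: fat tissue removed instead), adapted 1 week beforehand; dosing began on postoperative day 10, n = 10 per group. Test drugs as 3 mg/mL suspension by gavage; raloxifene hydrochloride at 0.5 mg/mL. Controls got water. Tetracycline 30 mg/kg ip 16 and 3 days before euthanasia. Tibia stained sections give trabecular morphology and TBV%. BMD of L4-6 measured by densitometry under pentobarbital 45 mg/kg anaesthesia. Reported as mean ± SD.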

Rattus norvegicus [10] = assay: Antiosteoporotic activity in Sprague-Dawley rat model of OVX-induced bone loss assessed as increase in trabecular bone mineral density at 30 mg/kg, ig administered for 3 months with 1 day break after 6 consecutive days administration; format: functional, organism-based; outline: as §1
[11] = Apparent permeability across apical to basolateral side in human Caco-2 cells at 10 uM incubated for 2 hrs LC-MS/MS analysis; format: ADME, cell-based; details: for Papp A→B at 2 h, 10 µM: Caco-2
Outline: (§2)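 Caco-2 monolayers, apical to basolateral direction. Plates preincubated 30 min at 37 °C, then exposed to 10 µM compound for 2 h at 37 °C without shaking. Donor and receiver samples were quenched, centrifuged and measured by LC/MS/MS, in duplicate. Papp calculated from receiver concentration, area and time. Monolayer integrity checked by TEER and by Lucifer yellow leakage (30 min, 37 °C, ex 485/em 530 nm).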

[12] = Permeability across apical to basolateral side in human Caco-2 cells assessed as transepithelial electrical resistance at 10 uM incubated for 2 hrs LC-MS/MS analysis; format: ADME, cell-based; details: caco-2, 2 h; outline: as §2
[13] = Permeability across apical to basolateral side in human Caco-2 cells assessed as […] yellow leakage at 10 uM incubated for 2 hrs LC-MS/MS analysis; format: ADME, cell-based; details: caco-2, 2 h; outline: as §2
Rattus norvegicus [14] = assay: Antiosteoporotic activity in Sprague-Dawley rat model of OVX-induced bone loss assessed as increase in number of trabeculae at 30 mg/kg, ig administered for 3 months with 1 day break after 6 consecutive days administration; format: functional, organism-based; outline: as §1
Rattus norvegicus [15] = assay: Antiosteoporotic activity in Sprague-Dawley rat model of OVX-induced bone loss assessed as increase in thickness of trabeculae at 30 mg/kg, ig administered for 3 months with 1 day break after 6 consecutive days administration; format: functional, organism-based; outline: as §1
Rattus norvegicus [16] = assay: Antiosteoporotic activity in Sprague-Dawley rat model of OVX-induced bone loss assessed as narrowed gap between trabeculae at 30 mg/kg, ig administered for 3 months with 1 day break after 6 consecutive days administration; format: functional, organism-based; outline: as §1
in vitro [17] = details: human
in vitro [18] = details: human; remark: listed apart in the source

| Structure (SMILES) | solubility [2] | solubility [3] | solubility [4] | solubility [5] | solubility [6] | solubility [7] | solubility [8] | also measured |
| --- | --- | --- | --- | --- | --- | --- | --- | --- |
| COc1ccc2cc(C(=O)OCCP(=O)([O-])[O-])oc2c1.[Na+].[Na+] | – | – | – | – | – | – | – | LD50 [1]: > 500 mg/kg/day |
| COc1ccc2cc(C(=O)N(C)CCN(C)C)oc2c1 | Insoluble | Insoluble | Soluble | Soluble | Soluble | Soluble | Soluble | – |
| COc1ccc2cc(C(=O)OCCCN(C)C)sc2c1.CS(=O)(=O)O | – | – | – | – | – | – | – | LD50 [1]: > 500 mg/kg/day |
| COc1ccc2cc(C(=O)OCCCN(C)C)sc2c1 [listing 1 of 2 here] | – | – | – | – | – | – | – | Activity (Rattus norvegicus [9]): Active; Activity (Rattus norvegicus [10]): Active |
| COc1ccc2cc(C(=O)OCCN(C)C)oc2c1 [listing 1 of 2 here] | Insoluble | Soluble | Soluble | Soluble | Soluble | Soluble | Soluble | – |
| CCCCOC(=O)c1cc2ccc(OC)cc2s1 | Insoluble | Insoluble | Insoluble | Insoluble | Insoluble | Soluble | Soluble | – |
| COc1ccc2cc(C(=O)NCCN(C)C)oc2c1 | Insoluble | Insoluble | Soluble | Soluble | Soluble | Soluble | Soluble | – |
| O=C(OCCN1CCOCC1)c1cc2cc3c(cc2s1)OCO3 [listing 1 of 2 here] | – | – | – | – | – | – | – | Activity (Rattus norvegicus [9]): Active; Activity (Rattus norvegicus [10]): Active |
| CCOC(=O)c1cc2cc3c(cc2s1)OCO3 | Insoluble | Insoluble | Insoluble | Insoluble | Insoluble | Insoluble | Soluble | – |
| COc1ccc2cc(C(=O)OCCP(=O)(O)O)oc2c1 [listing 1 of 2 here] | Soluble | Soluble | Soluble | Soluble | Soluble | Soluble | Soluble | – |
| CCOC(=O)c1cc2ccc(OC)cc2s1 | Insoluble | Insoluble | Insoluble | Insoluble | Insoluble | Insoluble | Insoluble | – |
| CN(C)CCNC(=O)c1cc2cc3c(cc2s1)OCO3 | Insoluble | Insoluble | Insoluble | Insoluble | Soluble | Soluble | Soluble | – |
| CN(C)CCCOC(=O)c1cc2cc3c(cc2s1)OCO3 | Insoluble | Insoluble | Insoluble | Insoluble | Soluble | Soluble | Soluble | – |
| COc1ccc2cc(C(=O)OCCN(C)C)oc2c1.CS(=O)(=O)O | – | – | – | – | – | – | – | LD50 [1]: > 500 mg/kg/day |
| CS(=O)(=O)O.O=C(OCCN1CCOCC1)c1cc2cc3c(cc2s1)OCO3 | – | – | – | – | – | – | – | LD50 [1]: > 500 mg/kg/day |
| CN/C(=N/CCSCc1nc[nH]c1C)NC#N [CIMETIDINE] | – | – | – | – | – | – | – | Papp A→B at 2 h, 10 µM [11]: 6.79 nm/s; Activity [12]: 318 Ω·cm²; Activity [13]: 0.134% |
| COc1ccc2cc(C(=O)OCCN3CCOCC3)oc2c1 | Insoluble | Soluble | Soluble | Soluble | Soluble | Soluble | Soluble | – |
| CN(C)CCOC(=O)c1cc2cc3c(cc2s1)OCO3 | Insoluble | Insoluble | Insoluble | Soluble | Soluble | Soluble | Soluble | – |
| CC(=O)c1cc2ccccc2s1 | – | – | – | – | – | – | – | Activity (Rattus norvegicus [14]): Active; Activity (Rattus norvegicus [15]): Active; Activity (Rattus norvegicus [16]): Active; Activity (Rattus norvegicus [9]): Active; Activity (Rattus norvegicus [10]): Active; Papp A→B at 2 h, 10 µM [11]: 221 nm/s; Activity [12]: 351 Ω·cm²; Activity [13]: 0.179%; half-life at 0.5 h, 100 µM (in vitro [17]; liver microsomes): 1.25 min; microsomal CLint at 0.5 h, 100 µM (in vitro [18]; liver microsomes): > 300 µL/min/mg |
| COCCc1ccc(OCC(O)CNC(C)C)cc1 (stereo unspecified) [METOPROLOL] | – | – | – | – | – | – | – | Papp A→B at 2 h, 10 µM [11]: 326 nm/s; Activity [12]: 326 Ω·cm²; Activity [13]: 0.154%; half-life at 0.5 h, 100 µM (in vitro [17]; microsomes): 159 min; microsomal CLint at 0.5 h, 100 µM (in vitro [18]; liver microsomes): 4.35 µL/min/mg |
| COc1ccc2cc(C(=O)OCCN(C)C)oc2c1 [listing 2 of 2 here] | – | – | – | – | – | – | – | Activity (Rattus norvegicus [14]): Active; Activity (Rattus norvegicus [15]): Active; Activity (Rattus norvegicus [16]): Active; Activity (Rattus norvegicus [9]): Active; Activity (Rattus norvegicus [10]): Active |
| CN(C)CCCOc1nn(Cc2ccccc2)c2ccccc12 [BENZYDAMINE] | – | – | – | – | – | – | – | half-life at 0.5 h, 100 µM (in vitro [17]; microsomes): 43.1 min; microsomal CLint at 0.5 h, 100 µM (in vitro [18]; microsomes): 16.1 µL/min/mg |
| COc1ccc2cc(C(=O)OCCCN(C)C)sc2c1 [listing 2 of 2 here] | Insoluble | Insoluble | Insoluble | Insoluble | Soluble | Soluble | Soluble | – |
| O=C(OCCN1CCOCC1)c1cc2cc3c(cc2s1)OCO3 [listing 2 of 2 here] | Insoluble | Insoluble | Insoluble | Soluble | Soluble | Soluble | Soluble | – |
| COc1ccc2cc(C(=O)OCCP(=O)(O)O)oc2c1 [listing 2 of 2 here] | – | – | – | – | – | – | – | Activity (Rattus norvegicus [9]): Active; Activity (Rattus norvegicus [10]): Active |
| O=C(O)Cc1ccccc1Nc1c(Cl)cccc1Cl [DICLOFENAC] | – | – | – | – | – | – | – | microsomal CLint at 0.5 h, 100 µM (in vitro [18]; microsomes): 197 µL/min/mg |
| CCOc1ccc(NC(C)=O)cc1 [PHENACETIN] | – | – | – | – | – | – | – | half-life at 0.5 h, 100 µM (in vitro [17]; microsomes): 26.5 min; microsomal CLint at 0.5 h, 100 µM (in vitro [18]; liver microsomes): 26.2 µL/min/mg |
| COc1ccc2cc(C(=O)OCCCN(C)C)oc2c1 | Insoluble | Soluble | Soluble | Soluble | Soluble | Soluble | Soluble | – |
| COc1ccc2cc(C(=O)OCP(=O)(O)O)oc2c1 | Insoluble | Soluble | Soluble | Soluble | Soluble | Soluble | Soluble | – |
| CC[C@H]1OC(=O)[C@H](C)[C@@H](O[C@H]2C[C@@](C)(OC)[C@@H](O)[C@H](C)O2)[C@H](C)[C@@H](O[C@@H]2O[C@H](C)C[C@H](N(C)C)[C@H]2O)[C@](C)(O)C[C@@H](C)C(=O)[C@H](C)[C@@H](O)[C@]1(C)O [ERYTHROMYCIN] | – | – | – | – | – | – | – | Papp ([11]; caco-2, 2 h, 10 µM): 0.0324 10^-6 cm/s; Activity [12]: 396 Ω·cm²; Activity [13]: 0.137% |
